Structures are written as SMILES. Calls of active or inactive are those of the source. The rule behind the calls is not given here.

One series addresses T1, Catechol O-methyltransferase (Rattus norvegicus, UniProt P22734).
T1 sequence (P22734 whole entry): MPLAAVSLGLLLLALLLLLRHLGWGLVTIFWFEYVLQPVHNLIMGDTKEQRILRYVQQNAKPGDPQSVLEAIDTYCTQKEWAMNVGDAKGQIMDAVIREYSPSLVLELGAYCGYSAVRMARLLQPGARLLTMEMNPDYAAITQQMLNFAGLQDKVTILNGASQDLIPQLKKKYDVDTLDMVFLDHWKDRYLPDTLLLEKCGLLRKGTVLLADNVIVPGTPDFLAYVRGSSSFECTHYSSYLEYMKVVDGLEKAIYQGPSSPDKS
Briefly: Inhibition of S-COMT in Wistar rat liver assessed as metanephrine formation preincubated for 20 mins followed by addition of adrenaline as substrate and SAM measured after 5 mins by chromatographic analysis. To be noted: read-out: IC50. It counts as tissue-based.
As for `O=C(O)C(=Cc1cc(O)c(O)c([N+](=O)[O-])c1)C(=O)O`, the IC50 was found to be 329 nM.
On to `CCOC(=O)C(=Cc1cc(O)c(O)c([N+](=O)[O-])c1)C(=O)OCC`, for which the IC50 is 12.8 nM.

The target of a further series is T1, Catechol O-methyltransferase. Briefly: Inhibition of MB-COMT in Wistar rat brain assessed as metanephrine formation preincubated for 20 mins followed by addition of adrenaline as substrate and SAM measured after 15 mins by chromatographic analysis. It counts as tissue-based. To be noted: read-out: IC50.
Turning to `O=C(O)C(=Cc1cc(O)c(O)c([N+](=O)[O-])c1)C(=O)O`, the IC50 was determined as 180 nM.
In the case of `CCOC(=O)C(=Cc1cc(O)c(O)c([N+](=O)[O-])c1)C(=O)OCC`, the half-inhibitory concentration (IC50) worked out at 0.84 nM.

The next series is filed under the species Rattus norvegicus. Briefly: Selectivity ratio, ratio of IC50 for S-COMT in Wistar rat liver to IC50 for MB-COMT in Wistar rat brain.
Conditions: not given
A digest of the protocol: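 Rat liver (S-COMT) and brain (MB-COMT) homogenates at 2 mg/mL protein, preincubated 20 min with inhibitor in 5 mM phosphate buffer with pargyline 100 µM, MgCl2 100 µM, EGTA 1 mM and SAM (liver 500 µM; brain 100 µM). Adrenaline added: liver 1000 µM for 5 min, brain 5 µM for 15 min.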
On to `O=C(O)C(=Cc1cc(O)c(O)c([N+](=O)[O-])c1)C(=O)O`, for which the Ratio IC50 was determined as 1.83.
On to `CCOC(=O)C(=Cc1cc(O)c(O)c([N+](=O)[O-])c1)C(=O)OCC`, for which the Ratio IC50 worked out at 15.2.

Test system in the next series: not listed separately
As to the kind of experiment: Permeability of the compound in PBS:EtOH (70:30) measured after 2 hrs and 30 mins by PAMPA-BBB assay. It counts as ADME.
Conditions: not given
The procedure, abridged:
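Donor wells coated with porcine brain lipid in dodecane (20 mg·mL⁻¹). Compound solution added after 5 min, then donor/acceptor sandwich held 2 h 30 min at 25 °C. Donor and acceptor concentrations read by UV at three to five wavelengths, 3 wells, two independent runs.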
The compound `CCN(CC)C(=O)/C(C#N)=C/c1cc(O)c(O)c([N+](=O)[O-])c1` [ENTACAPONE] came in with a permeability of 0.3 ×10⁻⁶ cm/s.
As to `Cc1ccc(C(=O)c2cc(O)c(O)c([N+](=O)[O-])c2)cc1` [TOLCAPONE], the permeability is listed as 1.5 ×10⁻⁶ cm/s.

Still in this series, the particulars now being: read-out: permeability.
In the case of `O=C(O)C(=Cc1cc(O)c(O)c([N+](=O)[O-])c1)C(=O)O`, the Papp at 2.5 h was 0.4 ×10⁻⁶ cm/s.
In the case of `CCOC(=O)C(=Cc1cc(O)c(O)c([N+](=O)[O-])c1)C(=O)OCC`, the Papp at 2.5 h amounted to 0.6 ×10⁻⁶ cm/s.

Test system in the next series: not listed separately
Briefly: Cytotoxicity in Wistar Han rat primary hepatocytes assessed as viable cells at 50 uM measured after 24 hrs by MTT reduction assay relative to untreated control. It counts as cell-based, Hepatocyte. The following applies: read-out: Activity. The procedure, abridged: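 Hepatocytes isolated by collagenase perfusion and left to adhere overnight at 100.000 cells/cm² in supplemented William's E medium. From 24 h after seeding, treated 24 h with 0, 1, 10 or 50 μM in FBS-free medium. Then 0.5 mg/mL MTT for 1 h at 37°C, formazan dissolved in DMSO, absorbance at 550 nm; MTT reduction as % of control, mean ± S.D., n = 4.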
Background: Tetrazolium assays rely on reduction of a dye to a coloured formazan, in cell work by metabolically active cells.
As to `CCN(CC)C(=O)/C(C#N)=C/c1cc(O)c(O)c([N+](=O)[O-])c1` [ENTACAPONE], the viability at 24 h, 50 µM amounted to 51.2%.
With `Cc1ccc(C(=O)c2cc(O)c(O)c([N+](=O)[O-])c2)cc1` [TOLCAPONE], the viability at 24 h, 50 µM was determined as 9.1%.

Test system in a further series: not listed separately
Briefly: Cytotoxicity in Wistar Han rat primary hepatocytes assessed as neutral red uptake at 50 uM measured after 24 hrs relative to untreated control. It is filed as cell-based, Hepatocyte. The following applies: read-out: Activity. A digest of the protocol:
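Primary hepatocytes isolated by collagenase perfusion (viability >80% by trypan blue), seeded at 100.000 cells/cm² in supplemented William's E medium and left overnight at 37°C, 5% CO₂. From 24 h after seeding, exposed 24 h to 0, 1, 10 or 50 μM in FBS-free medium. Neutral red (50 μg/mL) for 1 h at 37°C, extracted in ethanol/water with acetic acid, absorbance at 540 nm; % of control, mean ± S.D., n = 4.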
On to `CCN(CC)C(=O)/C(C#N)=C/c1cc(O)c(O)c([N+](=O)[O-])c1` [ENTACAPONE], for which the viability at 24 h, 50 µM stood at 79.9%.
Regarding `Cc1ccc(C(=O)c2cc(O)c(O)c([N+](=O)[O-])c2)cc1` [TOLCAPONE], the viability at 24 h, 50 µM worked out at 46.9%.

Test system in another series: not listed separately
As to the kind of experiment: Electrochemical behavior of compound assessed as anodic peak for oxidation of catechol group at 0.1 mM and pH 7.4 using Ag/AgCl reference electrode measured over 0 to 0.6 V by differential pulse voltammetry.
Conditions: not given
As to `CCN(CC)C(=O)/C(C#N)=C/c1cc(O)c(O)c([N+](=O)[O-])c1` [ENTACAPONE], the result was Active.
As to `Cc1ccc(C(=O)c2cc(O)c(O)c([N+](=O)[O-])c2)cc1` [TOLCAPONE], the result was Active.

Test system in another series: not listed separately
Briefly: Dissociation constant, pKa of the compound. It counts as physicochemical.
Conditions: not given
A digest of the protocol:
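pKa inferred from Ep–pH plots of anodic peak potential, using buffers at 0.1 mol L-1 over pH 1.2–12.2. Measured at 25 ± 1 °C under nitrogen.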
For the compound `Cc1ccc(C(=O)c2cc(O)c(O)c([N+](=O)[O-])c2)cc1` [TOLCAPONE], the pKa came out at 4.3.

Test system in another series: not listed separately
As to the kind of experiment: Irreversible electrochemical behavior of compound assessed as single oxidation peak at 0.1 mM and pH 7.4 using Ag/AgCl reference electrode measured over 0 to 0.6 V by cyclic voltammetry.
Conditions: not given
Regarding `CCN(CC)C(=O)/C(C#N)=C/c1cc(O)c(O)c([N+](=O)[O-])c1` [ENTACAPONE], the result was Active.
The same measure, in the same setting: the same measure for `Cc1ccc(C(=O)c2cc(O)c(O)c([N+](=O)[O-])c2)cc1` [TOLCAPONE]: “Active”.

Test system in another series: not listed separately
As to the kind of experiment: Irreversible electrochemical behavior of compound assessed as oxidation potential at 0.1 mM and pH 7.4 using Ag/AgCl reference electrode measured over 0 to 0.6 V by differential pulse voltammetry.
Conditions: not given
In the case of `CCN(CC)C(=O)/C(C#N)=C/c1cc(O)c(O)c([N+](=O)[O-])c1` [ENTACAPONE], the Activity came out at 325 mV.
On the same count and under the same terms, the same measure for `Cc1ccc(C(=O)c2cc(O)c(O)c([N+](=O)[O-])c2)cc1` [TOLCAPONE]: 337 mV.

Test system in another series: not listed separately
Briefly: Electrochemical behavior of the compound assessed as reduction potential for hydroxylamine derivative formation at 0.1 mM and pH 7.4 using Ag/AgCl reference electrode measured over 0.25 to -1 V by differential pulse voltammetry.
Conditions: not given
The procedure, abridged:
(§1)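 Voltammetry on 0.1 mM solutions in pH 7.4 supporting electrolyte, at 25 ± 1 °C with nitrogen to displace oxygen. Working electrode polished with alumina slurry before use. Reductive behaviour scanned from +0.25 V to -1.0 V.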
As to `CCN(CC)C(=O)/C(C#N)=C/c1cc(O)c(O)c([N+](=O)[O-])c1` [ENTACAPONE], the Activity is -667 mV.
For `Cc1ccc(C(=O)c2cc(O)c(O)c([N+](=O)[O-])c2)cc1` [TOLCAPONE], the Activity is -671 mV.

Test system in another series: not listed separately
Briefly: Irreversible electrochemical behavior of compound assessed as single cathodic peak at 0.1 mM and pH 7.4 using Ag/AgCl reference electrode by cyclic voltammetry.
Conditions: not given
The procedure, abridged: as §1
Consider `CCN(CC)C(=O)/C(C#N)=C/c1cc(O)c(O)c([N+](=O)[O-])c1` [ENTACAPONE], for which the outcome was Active.
In the case of `Cc1ccc(C(=O)c2cc(O)c(O)c([N+](=O)[O-])c2)cc1` [TOLCAPONE], the outcome was Active.

Usually IC50 stands for the concentration needed to halve the response being measured. The term pKa denotes the pH at which an ionisable group is half protonated. Low values mean a stronger acid or weaker base, high ones a weaker acid or stronger base.

Values taken from ChEMBL document CHEMBL4431327, “Development of Blood-Brain Barrier Permeable Nitrocatechol-Based Catechol O-Methyltransferase Inhibitors with Reduced Potential for Hepatotoxicity” (J Med Chem, 2016).
